Values after ≈ are worked out from the molar mass of the structure shown. Active and inactive are the calls of the source. No cut-off for these calls is given here.
Experiments:
[1] = Antifungal activity against Rhodotorula bogoriensis MUCL 11796 by microdilution method; type: functional
Procedure, shortened: (§1)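 Broth microdilution: log2 dilution series made from stocks in 10% DMSO, diluted 1:5 in RPMI 1640 with glutamine and without bicarbonate. Equal volume of working inoculum added: 1 × 10^3 CFU/mL at 37 °C (C. albicans, A. flavus) or 1 × 10^5 CFU/mL at 20 °C (R. bogoriensis). Absorbance read at 530 nm. MIC taken as the concentration giving 50% growth inhibition versus 1% DMSO medium control. Amphotericin B as positive control.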

[2] = Antifungal activity against Rhodotorula bogoriensis MUCL 11796 at 600 ug/dish after 4 days by disk diffusion method; type: functional; settings: 600 ug/dis
Procedure, shortened: (§2)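 Disk diffusion: strains subcultured on Sabouraud dextrose agar; inoculum of colonies (yeast) or mycelium plus spores (A. flavus) in sterile saline adjusted to 0.5 McFarland, swabbed onto Mueller-Hinton + GMB agar ([…], 0.5 μg/mL methylene blue). DMSO-dissolved compound applied to 6 mm paper disks and freeze-dried; 600 μg/dish in triplicate. Incubated at 37 °C for 1 day (C. albicans, A. flavus) or 20 °C for 4 days (R. bogoriensis). Nystatin disks as positive control, DMSO disks as negative control.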

Aspergillus flavus [3] = assay: Antifungal activity against Aspergillus flavus IHEM 5785 at 600 ug/dish after 1 day by disk diffusion method; type: functional, organism-based; settings: 600 ug/dis; procedure, shortened: as §2
Candida albicans [4] = assay: Antifungal activity against Candida albicans IHEM 374 by microdilution method; type: functional; procedure, shortened: as §1
Plasmodium falciparum [5] = assay: Antiplasmodial activity against chloroquine-sensitive asexual erythrocytic stage of Plasmodium falciparum NF54 assessed as […] lactate dehydrogenase assay; type: functional, organism-based
Procedure, shortened: (§3)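 Asexual erythrocytic P. falciparum kept in continuous culture (modified Trager–Jensen). Growth measured by parasite lactate dehydrogenase assay (modified Makler). Full dose-response: 10 twofold dilutions in complete medium from 10 μg/mL down to 0.02 μg/mL. Tested in triplicate on one occasion. Chloroquine and artesunate as references.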

Candida albicans [6] = assay: Antifungal activity against Candida albicans IHEM 374 at 600 ug/dish after 1 day by disk diffusion method; type: functional, organism-based; settings: 600 ug/dis; procedure, shortened: as §2
Aspergillus flavus [7] = assay: Antifungal activity against Aspergillus flavus IHEM 5785 by microdilution method; type: functional; procedure, shortened: as §1
CHO = assay: Cytotoxicity against CHO cells assessed as cell growth and survival after 48 hrs by MTT assay; type: cell-based; settings: Cricetulus griseus
Procedure, shortened: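 CHO mammalian cells; growth and survival read by MTT assay. Samples diluted in complete medium using the same scheme as the emetine reference (tenfold serial dilutions, 6 concentrations). Emetine was the reference drug. IC50 obtained by non-linear dose-response curve fitting.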

Plasmodium falciparum [8] = assay: Resistance index, ratio of IC50 for chloroquine-resistant asexual erythrocytic stage of Plasmodium falciparum Dd2 to IC50 for chloroquine-sensitive asexual erythrocytic stage of Plasmodium falciparum NF54; type: functional
Procedure, shortened: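 Resistance index calculated as IC50 against Dd2 divided by IC50 against NF54, both from the pLDH assay.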

Plasmodium falciparum [9] = assay: Antiplasmodial activity against chloroquine-resistant asexual erythrocytic stage of Plasmodium falciparum Dd2 assessed as […] lactate dehydrogenase assay; type: functional, organism-based; procedure, shortened: as §3
[10] = Selectivity index, ratio of IC50 for CHO cells to IC50 for chloroquine-sensitive asexual erythrocytic stage of Plasmodium falciparum NF54; type: toxicity, cell-based; settings: hamster; read-out: Ratio IC50
Procedure, shortened: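 Selectivity index calculated as IC50 in CHO cells (MTT) divided by IC50 against NF54 (pLDH).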

## OCCCCNc1ccc2ncccc2c1
[1]
  MIC: 1200 µM (≈ 260 µg/mL)
[2]
  Activity: Active
Aspergillus flavus [3]
  Activity: Active
Candida albicans [4]
  MIC: 1200 µM (≈ 260 µg/mL)
Plasmodium falciparum [5]
  IC50: > 45 µM
Candida albicans [6]
  Activity: Active
Aspergillus flavus [7]
  MIC: 10 µM (≈ 2.16 µg/mL)

## Cc1nc2ccccc2cc1NCCCC(C)O (stereo not drawn)
Plasmodium falciparum [5]
  IC50: > 40 µM

## CC(C)(O)CCCNc1cccc2ncccc12
[1]
  MIC: 20 µM (≈ 4.89 µg/mL)
[2]
  Activity: Active
Aspergillus flavus [3]
  Activity: Active
Candida albicans [4]
  MIC: 2000 µM (≈ 489 µg/mL)
Plasmodium falciparum [5]
  IC50: 28.2 µM
Candida albicans [6]
  Activity: Active
Aspergillus flavus [7]
  MIC: 300 µM (≈ 73.3 µg/mL)

## OCCCCNc1cnc2ccccc2c1
Plasmodium falciparum [5]
  IC50: > 45 µM

## O=C1CCCN1c1ccc2ncccc2c1
Plasmodium falciparum [5]
  IC50: > 45 µM

## O=C1CCCN1c1cnc2ccccc2c1
Plasmodium falciparum [5]
  IC50: > 45 µM

## O=C1CCCN1c1cccc2ncccc12
Plasmodium falciparum [5]
  IC50: > 45 µM

## C1=CCN(c2ccc3ncccc3c2)C1
Plasmodium falciparum [5]
  IC50: > 50 µM

## O=C1CCCN1c1cccc2cccnc12
Plasmodium falciparum [5]
  IC50: > 45 µM

## c1cc(N2CCCC2)c2cccnc2c1
Plasmodium falciparum [5]
  IC50: > 50 µM

## Cc1nc2ccccc2cc1NCCCC(C)(C)O
Plasmodium falciparum [5]
  IC50: > 35 µM

## OCCCCNc1cccc2ncccc12
CHO
  IC50: > 100 µM
Plasmodium falciparum [8]
  Ratio IC50: 2.5
Plasmodium falciparum [9]
  IC50: 49 µM
Plasmodium falciparum [5]
  IC50: 19.9 µM
[10]
  selectivity ratio: 23

## CC(O)CCCNc1ccc2ncccc2c1 (stereo not drawn)
[1]
  MIC: 1100 µM (≈ 253 µg/mL)
[2]
  Activity: Active
Aspergillus flavus [3]
  Activity: Active
Candida albicans [4]
  MIC: 1100 µM (≈ 253 µg/mL)
Plasmodium falciparum [5]
  IC50: > 40 µM
Candida albicans [6]
  Activity: Active
Aspergillus flavus [7]
  MIC: 300 µM (≈ 69.1 µg/mL)

## CC(C)(O)CCCNc1cccc2cccnc12
[1]
  MIC: 30 µM (≈ 7.33 µg/mL)
[2]
  Activity: Active
Aspergillus flavus [3]
  Activity: Active
Candida albicans [4]
  MIC: 1000 µM (≈ 244 µg/mL)
Plasmodium falciparum [5]
  IC50: > 40 µM
Candida albicans [6]
  Activity: Active
Aspergillus flavus [7]
  MIC: 60 µM (≈ 14.7 µg/mL)

## C1=CCN(c2cnc3ccccc3c2)C1
Plasmodium falciparum [5]
  IC50: > 50 µM

## CC(O)CCCNc1cnc2ccccc2c1 (stereo not drawn)
[1]
  MIC: 300 µM (≈ 69.1 µg/mL)
[2]
  Activity: Active
Aspergillus flavus [3]
  Activity: Active
Candida albicans [4]
  MIC: 1100 µM (≈ 253 µg/mL)
Plasmodium falciparum [5]
  IC50: > 40 µM
Candida albicans [6]
  Activity: Active
Aspergillus flavus [7]
  MIC: 100 µM (≈ 23 µg/mL)

## OCCCCNc1cccc2cccnc12
[1]
  MIC: 40 µM (≈ 8.65 µg/mL)
[2]
  Activity: Active
Aspergillus flavus [3]
  Activity: Active
Candida albicans [4]
  MIC: 1200 µM (≈ 260 µg/mL)
Plasmodium falciparum [5]
  IC50: > 45 µM
Candida albicans [6]
  Activity: Active
Aspergillus flavus [7]
  MIC: 100 µM (≈ 21.6 µg/mL)

## C[C@@H]1[C@H](O)[C@@H](C)/C=C/C=C/C=C/C=C/C=C/C=C/C=C/[C@H](O[C@@H]2O[C@H](C)[C@@H](O)[C@H](N)[C@@H]2O)C[C@@H]2O[C@](O)(C[C@@H](O)C[C@@H](O)[C@H](O)CC[C@@H](O)C[C@@H](O)CC(=O)O[C@H]1C)C[C@H](O)[C@H]2C(=O)O [AMPHOTERICIN B]
[1]
  MIC: < 0.2 µM
Candida albicans [4]
  MIC: < 0.2 µM
Aspergillus flavus [7]
  MIC: 30 µM (≈ 27.7 µg/mL)

## CC(O)CCCNc1cccc2ncccc12 (stereo not drawn)
Plasmodium falciparum [5]
  IC50: 32.6 µM

## CC(C)(O)CCCNc1ccc2ncccc2c1
Plasmodium falciparum [5]
  IC50: > 40 µM

## C1=CCN(c2cccc3cccnc23)C1
Plasmodium falciparum [5]
  IC50: > 50 µM

## CC1CCCN1c1cccc2ncccc12 (stereo not drawn)
Plasmodium falciparum [5]
  IC50: > 45 µM

## c1ccc2ncc(N3CCCC3)cc2c1
Plasmodium falciparum [5]
  IC50: > 50 µM

## CC1CCCN1c1cnc2ccccc2c1 (stereo not drawn)
Plasmodium falciparum [5]
  IC50: 31.1 µM

## C1=CCN(c2cccc3ncccc23)C1
Plasmodium falciparum [5]
  IC50: > 50 µM

## CC[C@H]1CN2CCc3cc(OC)c(OC)cc3[C@@H]2C[C@@H]1C[C@H]1NCCc2cc(OC)c(OC)cc21 [EMETINE]
CHO
  IC50: 0.125 µM

## C[C@H]1[C@H](OC(=O)CCC(=O)O)O[C@@H]2O[C@@]3(C)CC[C@H]4[C@H](C)CC[C@@H]1[C@@]24OO3 [ARTESUNATE]
Plasmodium falciparum [8]
  Ratio IC50: 2.2
Plasmodium falciparum [9]
  IC50: 0.011 µM

## CC1CCCN1c1ccc2ncccc2c1 (stereo not drawn)
Plasmodium falciparum [5]
  IC50: 41.9 µM

## Cc1nc2ccccc2cc1N1CCCC1C (stereo not drawn)
CHO
  IC50: 294 µM
Plasmodium falciparum [8]
  Ratio IC50: 2.9
Plasmodium falciparum [9]
  IC50: 38 µM
Plasmodium falciparum [5]
  IC50: 13.3 µM
[10]
  selectivity ratio: 22

## c1cnc2ccc(N3CCCC3)cc2c1
Plasmodium falciparum [5]
  IC50: > 50 µM

## Brc1c(Br)c(Br)n(-c2ccc3ncccc3c2Br)c1Br
Plasmodium falciparum [5]
  IC50: > 15 µM
